Assay results from paper PMC2275130 (Nucleic Acids Research, 2008).

Experiments:
Assay type in all cases: biochemical
HCV NS5BCΔ21 [1] = target: T1, HCV NS5BCΔ21 (Hepatitis C virus genotype 1b, UniProt P26663); test: Gel-based incorporation assay; settings: highest concentration of wedelolactone (lane 5, 100 μM), poly rA/U12, 20 min
Outline: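 Stopped with 25 mM EDTA/0.5% SDS, then phenol-chloroform extracted and ethanol precipitated. Products were heated 90°C for 5 min, run on denaturing 6% polyacrylamide/7 M urea gel and imaged by phosphorimager.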

HCV NS5BCΔ21 [2] = target: T1, HCV NS5BCΔ21; test: NS5B RdRp assay; settings: NS5B inhibition (IC50 μM), poly rA/U12, 25 μM UTP, 0.5 mM MnCl2, 10% DMSO, 1 h at 30°C
Outline: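 NS5BCΔ21 (300–500 ng) and poly rA/U12 (0.5 μM) sat 5 min on ice before NTPs were added. Reactions ran 1 h at 30°C, then TCA quench and GF-B counting. IC50s were read from curves relative to DMSO control, from at least two independent runs.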

HIV-1 RT = HIV-1 RT (Human immunodeficiency virus type 1 group M subtype B, UniProt P04585); test: HIV-1 RT counter screen
Outline: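 His-tagged p66/p51 heterodimeric wild-type RT, Ni-NTA purified, used at 10 nM. Reactions ran 37°C for 20 min, were stopped with ice-cold 5% TCA/0.5 mM pyrophosphate, filtered on GF-B and scintillation counted.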

[3] = target: Klenow fragment of E. coli DNA polymerase I (Escherichia coli, UniProt P00582); test: Klenow polymerase counter screen; settings: read-out: IC50 Klenow polymerase counter screen; poly rA/dT18, 10% DMSO
Outline: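 Exonuclease-deficient Klenow fragment from E. coli BL-21(DE3), purified by ammonium sulfate fractionation and Biorex-70, used at 10 nM. Ran 37°C for 20 min, TCA/pyrophosphate quench, GF-B filtration, scintillation counting.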

HCV NS5BCΔ21 [4] = target: T1, HCV NS5BCΔ21; test: Determination of Ki and mode of inhibition; settings: towards template/primer (poly rA/U12 varied), UTP fixed 25 μM
Outline: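 Aliquots were taken at defined times, quenched in 5% TCA/0.5 mM pyrophosphate, and counted by GF-B filter binding. Ki and mode came from Dixon and Cornish-Bowden plots. Each run was done at least twice; values average at least triplicates.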

In the case of `COc1cc(O)c2c(c1)oc(=O)c1c3cc(O)c(O)cc3oc21` [Wedelolactone, 7-methoxy-5,11,12-trihydroxy-coumestan], the “extension product formation (gel)” value (HCV NS5BCΔ21 [1]) is reported as “no detectable extension product”, the IC50 (HCV NS5BCΔ21 [2]) is reported as 36.1 µM and the IC50 (HIV-1 RT) is reported as over 250 µM. It also gave an IC50 [3] of over 700 µM, a Ki (HCV NS5BCΔ21 [4]; Ki competitive) of 11.2 µM and a Ki uncompetitive (HCV NS5BCΔ21 [4]) of 43 µM.
